{"source": "ChEMBL document CHEMBL2380219", "about": "“Physalin A induces apoptotic cell death and protective autophagy in HT1080 human fibrosarcoma cells” (J Nat Prod, 2013)", "key": {"[1]": {"test_system": "HT-1080", "assay": "Induction of apoptosis in human HT1080 cells assessed as change in procaspase-9 expression level at 10 uM after 6 to 24 hrs by Western blotting analysis", "type": "functional, cell-based", "how_it_was_run": "(§1)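 HT1080 cells treated with 10 μM for 6, 12, 18 and 24 h. Adherent and floating cells lysed 60 min at 4 °C in Hepes pH 7.4/1% Triton X-100 buffer with phosphatase and protease inhibitors. Equal protein run on 12% SDS-PAGE, transferred to nitrocellulose, probed with specific antibodies, HRP/ECL detection. Band density normalized to β-actin; n = 3.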"}, "[2]": {"test_system": "HT-1080", "assay": "Induction of apoptosis in human HT1080 cells assessed as change in cytochrome C expression at 10 uM after 6 to 24 hrs by Western blotting analysis", "type": "functional, cell-based", "how_it_was_run": "as §1"}, "[3]": {"test_system": "HT-1080", "assay": "Cytotoxicity against human HT1080 cells assessed as growth inhibition at 10 uM pretreated with z-LEHD-FMK for 1 hr prior to compound addition measured after 24 hrs by MTT assay", "type": "functional, cell-based", "how_it_was_run": "(§2)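 HT1080 seeded 0.8 × 10^4 cells/well. MTT 2 h at 37 °C, formazan in DMSO, A492 read. Inhibition % calculated against untreated and blank wells.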"}, "[4]": {"test_system": "HT-1080", "assay": "Cytotoxicity against human HT1080 cells assessed as growth inhibition at 1 to 100 uM by MTT assay", "type": "functional, cell-based", "details": "TDE = time-dependent effect"}, "[5]": {"test_system": "HT-1080", "assay": "Induction of apoptosis in human HT1080 cells expressing beclin 1 siRNA assessed as suppression of LC31to LC32 conversion at 10 uM after 24 hrs by Western blotting analysis relative to control", "type": "functional, cell-based", "how_it_was_run": "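Beclin 1 or nonspecific siRNA transfected into HT1080 cells (5 × 10^5 seeded a day earlier; transfection mixture for 7 h at 37 °C, then normal medium, 24 h before harvest). Cells then got 10 μM for 24 h. Adherent plus floating cells lysed in Hepes pH 7.4/Triton buffer at 4 °C for 60 min. Equal protein on 12% SDS-PAGE, nitrocellulose, ECL. Bands normalized to β-actin, n = 3.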"}, "[6]": {"test_system": "HT-1080", "assay": "Induction of apoptosis in human HT1080 cells assessed as downregulation of ICAD at 10 uM pretreated with 3MA for 1 hr prior to compound addition measured after 24 hrs by Western blotting analysis", "type": "functional, cell-based", "how_it_was_run": "(§3)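 HT1080 cells pretreated 1 h with 1 mM 3MA or 1 nM rapamycin, then co-incubated with 10 μM for 24 h. Adherent and floating cells lysed in Hepes pH 7.4/Triton buffer. 12% SDS-PAGE, nitrocellulose, antibodies against Fas, FADD, caspase-8, caspase-3, PARP and ICAD, ECL detection. Densities normalized to β-actin; n = 3.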"}, "[7]": {"test_system": "HT-1080", "assay": "Cytotoxicity against human HT1080 cells assessed as growth inhibition at 10 uM pretreated with z-IETD-FMK for 1 hr prior to compound addition measured after 24 hrs by MTT assay", "type": "functional, cell-based", "how_it_was_run": "as §2"}, "[8]": {"test_system": "HT-1080", "assay": "Induction of autophagy in human HT1080 cells assessed as increase in autophagy ratio at 10 uM pretreated with rapamycin for 1 hr prior to compound addition measured after 24 hrs by MDC staining-based FACS flow cytometric analysis", "type": "functional, cell-based", "how_it_was_run": "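HT1080 cells seeded at 3 × 10^5 per flask and grown 24 h. Pretreated 1 h with 1 mM 3MA or 1 nM rapamycin, then 10 μM for 24 h. Collected cells stained with 0.05 mM MDC at 37 °C for 1 h. MDC-positive ratio measured by flow cytometry, n = 3, mean ± SD.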"}, "[9]": {"test_system": "HT-1080", "assay": "Induction of apoptosis in human HT1080 cells assessed as downregulation of ICAD at 10 uM after 6 to 24 hrs by Western blotting analysis", "type": "functional, cell-based", "how_it_was_run": "as §1"}, "[10]": {"test_system": "HT-1080", "assay": "Cytotoxicity against human HT1080 cells assessed as growth inhibition at 10 uM pretreated with rapamycin for 1 hr prior to compound addition measured after 24 hrs by MTT assay.", "type": "functional, cell-based", "how_it_was_run": "as §2"}, "[11]": {"test_system": "HT-1080", "assay": "Induction of apoptosis in human HT1080 cells assessed as procaspase-3 cleavage at 10 uM by Western blotting analysis", "type": "functional, cell-based", "details": "TDE = time-dependent effect"}, "[12]": {"test_system": "HT-1080", "assay": "Induction of apoptosis in human HT1080 cells assessed as increase in FADD protein expression at 10 uM after 6 to 24 hrs by Western blotting analysis", "type": "functional, cell-based", "how_it_was_run": "as §1"}, "[13]": {"test_system": "HT-1080", "assay": "Induction of apoptosis in human HT1080 cells assessed as upregulation of FADD protein expression at 10 uM pretreated with 3MA for 1 hr prior to compound addition measured after 24 hrs by Western blotting analysis", "type": "functional, cell-based", "how_it_was_run": "as §3"}, "[14]": {"test_system": "HT-1080", "assay": "Induction of apoptosis in human HT1080 cells expressing beclin 1 siRNA assessed as increase in FADD protein expression at 10 uM after 24 hrs by Western blotting analysis relative to control", "type": "functional, cell-based", "how_it_was_run": "(§4)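 5 × 10^5 HT1080 cells transfected with beclin 1 or nonspecific siRNA using TranSmarter for 7 h at 37 °C, then kept 24 h in normal medium. Treated with 10 μM for 24 h and lysed. Proteins assessed by Western blot with β-actin normalization and compared with nonspecific-siRNA groups.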"}, "[15]": {"test_system": "HT-1080", "assay": "Induction of apoptosis in human HT1080 cells assessed as increase in apoptotic ratio at 10 uM pretreated with 3MA for 1 hr prior to compound addition measured after 24 hrs by propidium iodide staining-based FACS flow cytometric analysis", "type": "functional, cell-based"}, "[16]": {"test_system": "MCF7", "assay": "Cytotoxicity against human MCF7 cells assessed as growth inhibition after 24 hrs by MTT assay", "type": "functional, cell-based", "how_it_was_run": "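Seeded 0.8 × 10^4 cells/well, cultured 24 h, then exposed to 0, 10, 20, 40 or 80 μM for 24 h (DMSO <0.05%) in RPMI 1640 or MEM with 10% FBS. Adherent lines rinsed with PBS, given MTT 2 h at 37 °C. Suspension lines (U937, HL60) given MTT 2 h, then centrifuged. Formazan dissolved in DMSO, A492 read. Inhibition % = (control − sample)/(control − blank) × 100.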"}, "[17]": {"test_system": "HT-1080", "assay": "Induction of autophagy in human HT1080 cells assessed as upregulation of beclin 1 at 10 uM by Western blotting analysis", "type": "functional, cell-based", "details": "TDE = time-dependent effect", "how_it_was_run": "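HT1080 cells exposed to 10 μM for 6, 12, 18 and 24 h, then lysed in Hepes pH 7.4/Triton buffer at 4 °C for 60 min. Equal protein run on 12% SDS-PAGE, blotted to nitrocellulose, probed for beclin 1 and LC3, ECL detection. Densities taken relative to β-actin, n = 3.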"}, "[18]": {"test_system": "HT-1080", "assay": "Cytotoxicity against human HT1080 cells assessed as growth inhibition at 10 uM pretreated with 3MA for 1 hr prior to compound addition measured after 24 hrs by MTT assay", "type": "functional, cell-based", "how_it_was_run": "as §2"}, "[19]": {"test_system": "PBMC", "assay": "Cytotoxicity against human PBMC at 10 to 80 uM after 24 to 48 hrs by MTT assay", "type": "cell-based", "how_it_was_run": "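PBMC from fresh blood of three healthy male donors. Blood diluted 1:3 in PBS, layered on Ficoll-Hypaque (1.077 g/mL), spun 900g 30 min. Band washed 400g 10 min, cells resuspended in complete RPMI-1640 in 96-well plates. Treated with 0, 10, 20, 40 or 80 μM for 24 and 48 h, then MTT. Means ± SD of three independent experiments.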"}, "[20]": {"test_system": "HT-1080", "assay": "Induction of apoptosis in human HT1080 cells expressing beclin 1 siRNA assessed as ICAD downregulation at 10 uM after 24 hrs by Western blotting relative to control", "type": "functional, cell-based", "how_it_was_run": "as §4"}, "[21]": {"test_system": "HT-1080", "assay": "Induction of apoptosis in human HT1080 cells assessed as downregulation of ICAD at 10 uM pretreated with rapamycin for 1 hr prior to compound addition measured after 24 hrs by Western blotting analysis", "type": "functional, cell-based", "how_it_was_run": "as §3"}}, "note": "Active and inactive are the calls of the source. The calls are words filed in the database; no cut-off is given here.", "data": [{"molecule": "C=C1C(=O)O[C@@H]2C[C@@]1(C)[C@@H]1C(=O)[C@]3(O)O[C@]14[C@@]2(C)OC(=O)[C@@]4(O)CC[C@H]1[C@H]3[C@H](O)C=C2CC=CC(=O)[C@@]21C", "note": "[PHYSALIN A]", "values": [{"measurement": "Activity", "setting": "[1]", "result": "inactive"}, {"measurement": "Activity", "setting": "[2]", "result": "inactive"}, {"measurement": "growth inhibition (GI)", "setting": "[3]", "result": "inactive"}, {"measurement": "growth inhibition (GI)", "setting": "[4]", "result": "tde"}, {"measurement": "Activity", "setting": "[5]", "result": "Active"}, {"measurement": "Activity", "setting": "[6]", "result": "Active"}, {"measurement": "growth inhibition (GI)", "setting": "[7]", "result": "Active"}, {"measurement": "Activity", "setting": "[8]", "result": "Active"}, {"measurement": "Activity", "setting": "[9]", "result": "Active"}, {"measurement": "growth inhibition (GI)", "setting": "[10]", "result": "inactive"}, {"measurement": "Activity", "setting": "[11]", "result": "tde"}, {"measurement": "Activity", "setting": "[12]", "result": "Active"}, {"measurement": "Activity", "setting": "[13]", "result": "Active"}, {"measurement": "Activity", "setting": "[14]", "result": "Active"}, {"measurement": "Activity", "setting": "[15]", "result": "Active"}, {"measurement": "growth inhibition (GI)", "setting": "[16]", "result": "Dose-dependent effect"}, {"measurement": "Activity", "setting": "[17]", "result": "tde"}, {"measurement": "growth inhibition (GI)", "setting": "[18]", "result": "Active"}, {"measurement": "Activity", "setting": "[19]", "result": "Non-toxic"}, {"measurement": "Activity", "setting": "[20]", "result": "Active"}, {"measurement": "Activity", "setting": "[21]", "result": "inactive"}]}]}
